4 compounds from ChEMBL document CHEMBL1124852, “Synthesis of 3-arylecgonine analogues as inhibitors of cocaine binding and dopamine uptake” (J Med Chem, 1990) can be followed below.

SMILES strings stand for the structures.

Assay [1] has as its target Sodium-dependent dopamine transporter (Bos taurus, UniProt P27922). Nature of the assay: Competitive inhibition against [3H]cocaine binding to cocaine receptor in bovine striatal tissue. It counts as tissue-based, Striatum. Put shortly:
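Bovine striatum (caudate, putamen, globus pallidus, nucleus accumbens) homogenised in ice-cold 10 mM Na2HPO4 with 0.32 M sucrose, pH 7.4. Pelleted twice at 17000g for 20 min and resuspended to about 3.0 mg/mL protein (Lowry). [3H]cocaine (29.7 Ci/mmol) binding measured by filtration. Triplicates; mean of three experiments; IC50 by log-logit transformation.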

Another assay is filed under the species Bos taurus. The experiment in a line: Competitive inhibition against [3H]dopamine uptake in bovine striatal tissue. The format is functional, Striatum. Put shortly:
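Striatal P2 synaptosomes prepared in ice-cold 0.3 M sucrose with […], pH 7.4 (3000g for 10 min, then supernatant at 17000g for 20 min). [3H]dopamine (30 Ci/mmol) uptake read by filtration at 37 °C; nonspecific uptake measured at 4 °C. Run in triplicate; mean of three experiments; IC50 from log-logit transformation.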

Sodium-dependent dopamine transporter, sequence (P27922 whole entry): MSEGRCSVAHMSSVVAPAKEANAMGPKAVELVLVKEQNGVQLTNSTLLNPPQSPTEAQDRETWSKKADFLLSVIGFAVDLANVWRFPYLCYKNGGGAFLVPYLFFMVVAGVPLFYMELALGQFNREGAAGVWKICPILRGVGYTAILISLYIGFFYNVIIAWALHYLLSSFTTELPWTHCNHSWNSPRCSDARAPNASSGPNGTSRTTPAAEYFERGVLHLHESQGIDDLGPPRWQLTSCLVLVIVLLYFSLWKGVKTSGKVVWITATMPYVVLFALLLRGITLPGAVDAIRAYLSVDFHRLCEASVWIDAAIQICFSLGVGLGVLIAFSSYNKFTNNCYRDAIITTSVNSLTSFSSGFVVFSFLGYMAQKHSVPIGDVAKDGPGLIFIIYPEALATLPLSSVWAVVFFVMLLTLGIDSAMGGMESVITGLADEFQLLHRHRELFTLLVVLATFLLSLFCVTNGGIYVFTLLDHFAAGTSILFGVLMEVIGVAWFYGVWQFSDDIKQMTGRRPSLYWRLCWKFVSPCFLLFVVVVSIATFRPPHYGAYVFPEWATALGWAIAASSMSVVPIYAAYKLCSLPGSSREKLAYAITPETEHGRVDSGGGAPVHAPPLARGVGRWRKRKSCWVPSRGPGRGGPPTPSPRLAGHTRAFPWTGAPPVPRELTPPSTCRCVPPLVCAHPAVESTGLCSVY

In the case of `COC(=O)[C@@H]1C2CC[C@H](C[C@@H]1c1ccccc1)N2C` (mixture of isomers; form 1), the IC50 was 22 nM in assay [1] and 133 nM in the assay filed under Bos taurus.

Turning to `COC(=O)C1C(c2ccc([N+](=O)[O-])cc2[N+](=O)[O-])CC2CCC1N2C` (racemic), the IC50 in assay [1] was 11000 nM; in the assay listed under Bos taurus (Bos taurus, Striatum), 30000 nM.

Turning to `COC(=O)C1C(c2ccc(N)cc2)CC2CCC1N2C` (stereo not drawn), the IC50 is 192 nM in assay [1] and 557 nM in the assay listed under Bos taurus (Bos taurus, Striatum).

For `COC(=O)[C@@H]1C2CC[C@H](C[C@@H]1c1ccccc1)N2C` (mixture of isomers; form 2), the IC50 in assay [1] was found to be 1200 nM; in the assay filed under Bos taurus, 2100 nM.
